From PubChem
OXTR ag: activates the human oxytocin receptor. P30559. CHO-OTR cells, Fluo-8 calcium fluorescence; normalized: DMSO 0%, oxytocin 100%. activation, % at 3 µM. hit rate 0.32% among 320,000. AID 2435;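 active = activation above the mean of all tested compounds plus 3 SD, cutoff set per screening run, cut at about 20% in these data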;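 note: peak over basal fluorescence ratio from a 100 s FLIPR kinetic read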
TAAR1 antagonist: antagonists of human TAAR1; Q96RJ0; CHO RD-HGA16 TAAR1, Fluo-8 calcium fluorescence, antagonist; inhibition, % at 3 µM; hit rate 1.5% among 360,000; AID 624466;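 active = inhibition above a per-plate cutoff, the mean inhibition of test compounds on that plate plus 3 SD, cut at about 49% in these data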;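 note: 0% = DMSO plus EC80 beta-PEA response and 100% = DMSO alone without agonist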
Target sequence (Q96RJ0 whole entry, looked up): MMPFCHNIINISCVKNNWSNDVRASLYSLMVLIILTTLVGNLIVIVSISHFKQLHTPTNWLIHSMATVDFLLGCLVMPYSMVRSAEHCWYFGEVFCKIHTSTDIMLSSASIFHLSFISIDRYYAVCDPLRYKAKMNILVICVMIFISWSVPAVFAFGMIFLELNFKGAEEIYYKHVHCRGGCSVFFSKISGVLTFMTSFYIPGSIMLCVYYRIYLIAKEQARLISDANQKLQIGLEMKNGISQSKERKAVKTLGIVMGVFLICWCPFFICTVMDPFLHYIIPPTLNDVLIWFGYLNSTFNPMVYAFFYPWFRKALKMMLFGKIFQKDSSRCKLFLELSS
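Material: CHO RD-HGA16 cells bearing hTAAR1; compound dosing: one-point dosing, 3 µM nominal final; schedule: dye loading 75 min at 37 °C, then 30 min room temperature; measured by: calcium fluorescence with Fluo-8; control set: vehicle and agonist controls; replication: n of 1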
TAAR1 agonist: agonists of human TAAR1 | activation, % at 3 µM | AID 624467 | hit rate 0.99% among 360,000 | CHO RD-HGA16 TAAR1, Fluo-8 calcium fluorescence; vehicle wells 0%, saturating PEA agonist 100% | Q96RJ0;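 active = activation above the mean activation of all test compounds in the run plus 3 SD, cut at about 38% in these data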
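Signal – calcium-sensitive Fluo-8 signal, excitation 470-495, emission 515-575 nm · System – RD-HGA16 (CHO) cells co-expressing Gα16 and hTAAR1 · Incubation – 17-24 h seeding, 75 min 37 °C dye, 30 min RT · Compound dosing – 3 µM single concentration · Repeats – no replicates (n 1)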
OXTR potentiate: human OXTR potentiation | P30559 | CHO-OTR cells, Fluo-8 calcium fluorescence, potentiator mode; 0% = oxytocin EC15, 100% = EC100 | activation, % at 3 µM | hit rate 0.061% among 320,000;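 active = activation above that plate's cutoff, the mean activation of tested compounds plus 3 SD, cut at about 6.6% in these data, passing the limit was not always enough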;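 note: 100% uses oxytocin at 75 nM as the full agonist control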
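assay system = CHO-OTR cells, human receptor | schedule = compound 6 min at room temperature before oxytocin, 100 s read | detection = Fluo-8 intracellular calcium fluorescence, ex 470-495, em 515-575 nm | evaluation = normalized max/min fluorescence ratio, % activation | control set = EC15 oxytocin alone as 0%, 75 nM oxytocin (EC100) as 100%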
V1aR counter: activates human V1a receptor in oxytocin agonist counter-screen; hit rate 0.25% among 320,000; AID 2797; P37288; CHO-V1R cells, Fluo-8 calcium fluorescence, agonist mode; 0% DMSO, 100% 3 nM vasopressin; activation, % at 3 µM;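 active = activation above the mean activation of all tested compounds plus 3 SD, per screening run, cut at about 20% in these data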;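 note: signal is peak over basal fluorescence ratio across a 100 second FLIPR read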
nonsel antag count: nonselective antagonism, TAAR1 counter-screen; shares compounds with TAAR1 antagonist; counterscreen cell line, calcium fluorescence, antagonist mode; inhibition, % at 3 µM; hit rate 77% among 2,400; AID 651780; in the data active = inhibition above about 22%;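 note: CHO-Ga16 host cells stimulated with ATP at an EC80 level; 0% = agonist EC80 plus vehicle and 100% = vehicle without agonist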
TAAR1 ant conf: confirmation of human TAAR1 antagonists; shares compounds with TAAR1 antagonist; TAAR1-expressing cells, fluorescence antagonist read-out; inhibition, % at 3 µM; hit rate 40% among 2,400; AID 651785; in the data active = inhibition above about 49%;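 note: CHO-Ga16 host cells challenged with agonist PEA near its EC80; 0% = agonist at EC80 plus vehicle and 100% = vehicle with no agonist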
Ga16 nonsel ag: counter-screen for TAAR1 antagonists: nonselective Ga16 agonists. shares compounds with TAAR1 antagonist. Ga16-expressing cells, calcium fluorescence, agonist counterscreen. activation, % at 3 µM. hit rate 18% among 2,400; in the data active = activation above about 12%;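 note: 0% = vehicle wells and 100% = saturating stimulus response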
TAAR1 ag counter: TAAR1 agonism, antagonist counter-screen; activation, % at 3 µM; hit rate 2% among 2,400; AID 651955; shares compounds with TAAR1 antagonist; hTAAR1 cell line, fluorescence activation, agonist mode; in the data active = activation above about 37%;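 note: CHO cells stably expressing TAAR1 with calcium dye readout; 0% = DMSO vehicle and 100% = full agonist response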
An asterisk follows results filed as active; . = no result given. Sampled rows, rich in hits. Any-hit rate of the full collection: about 2.3%.

SMILES	OXTR ag	TAAR1 antagonist	TAAR1 agonist	OXTR potentiate	V1aR counter	nonsel antag count	TAAR1 ant conf	Ga16 nonsel ag	TAAR1 ag counter
C=CCO/N=C(/CCC)C1=C(N)CC(C)(C)CC1=O	1	-3	3	-15	0	.	.	.	.
O=C(Cn1nc(-c2ccccc2)nc1-c1ccccc1)N1CCOCC1	-1	6	5	-11	1	.	.	.	.
COc1cccc(-c2csc(N3CCN(C(=O)Nc4ccccc4OC)CC3)n2)c1	-2	11	2	-6	-1	.	.	.	.
Cc1ccc(NC(=O)/C(C#N)=C/c2cn(CC(=O)NCc3ccco3)c3ccccc23)cc1C	2	-14	1	3	3	.	.	.	.
COc1cc(/C=C2/CCC/C(=C\c3cc(O)c(OC)c(Cl)c3)C2=O)cc(Cl)c1O	1	58*	12	-26	2	42*	40	11	18
CCOC(=O)[C@@H]1[C@H]2COc3ccccc3[C@@H]2N2C(=O)N(c3ccc(F)cc3)C(=O)[C@]12C	-2	5	2	6	-2	.	.	.	.
O=C(CCC(=O)N1CCN(Cc2ccc(F)cc2)CC1)Nc1nnc(C2CCCCC2)s1	1	-7	4	-2	3	.	.	.	.
Cc1ccc(S(=O)(=O)N2CC(=NO)C2)cc1	-1	2	5	-1	0	.	.	.	.
NC(=O)c1nsc(C(=O)N(Cc2ccco2)C(C(=O)NCc2ccc(F)cc2)c2ccc(O)cc2)c1N (centres undefined)	2	78*	14	-16	1	37*	56*	10	12
CCOc1ncccc1C(=O)OCC(=O)NCc1cccs1	0	-12	3	-4	0	.	.	.	.
COc1ccc2[nH]c(=O)c(CN(CCO)S(=O)(=O)c3ccc(C)cc3)cc2c1	-1	-3	0	-4	-1	.	.	.	.
Cc1cccc(-c2noc(CCC(=O)NCc3ccccc3)n2)c1	1	106*	8	-1	0	13	4	8	12
O=C(Cc1nnc(NC(=O)Nc2ccc(Cl)cc2)s1)NCc1ccccc1	1	30	19	-3	1	.	.	.	.
CCCCCc1nnc(NC(=O)CS(=O)(=O)Cc2ccccc2)s1	0	-13	9	-2	1	.	.	.	.
N=c1sccn1CC(=O)N1N=C(c2ccc(Cl)cc2)CC1c1ccco1 (centres undefined)	1	53*	11	-1	0	4	21	13*	12
COc1ccccc1CNc1nc(NCc2cccs2)nc2ccsc12	.	76*	35	.	.	62*	80*	34*	49*
CC(C)c1nc2scc(-c3ccc(Cl)cc3)c2c(=O)n1N	7	66*	3	-6	1	32*	39	6	0
Cc1ccc(-c2[nH]ncc2/C=N/n2c(C)nc3ccccc3c2=O)cc1	2	50*	11	2	0	23*	40	7	8
CS(=O)(=O)N1CCc2ccc(NC(=O)C3CCCO3)cc2C1 (centres undefined)	0	-13	4	-7	2	.	.	.	.
CCCNC(=O)CSc1ccc(S(=O)(=O)N2CCCC2)cn1	2	-2	3	-5	1	.	.	.	.
CCOC(=O)c1c(-c2ccc(Cl)cc2)csc1NC(=O)CNCc1ccco1	0	42	3	-8	3	.	.	.	.
Cc1nnc(SCC(=O)Nc2nsc(-c3ccc(C(C)(C)C)cc3)n2)s1	-1	59*	2	-7	4	32*	39	7	4
COCCn1c(SCc2nnc(-c3ccc(OC)c(OC)c3)o2)nnc1-c1ccncc1	4	-29	1	-2	0	.	.	.	.
CCOc1ccc(NC(=O)CCC(=O)N2CCSc3ccccc32)cc1	2	62*	10	-15	1	25*	35	7	5
COC(=O)c1cc(S(=O)(=O)Nc2cccc(S(N)(=O)=O)c2)oc1C	0	-17	1	-5	1	.	.	.	.
SMILES	OXTR ag	TAAR1 antagonist	TAAR1 agonist	OXTR potentiate	V1aR counter	nonsel antag count	TAAR1 ant conf	Ga16 nonsel ag	TAAR1 ag counter
O=C(CCSCc1cccc(F)c1)NCCc1ccccc1	-2	56*	19	-6	0	4	69*	7	26
O=[N+]([O-])c1ccc(-c2c(-c3ccccc3)ncc3cc(F)ccc23)cc1	-1	82*	0	-3	0	19	55*	1	3
CCN=C(NCC)SC1CC(=O)N(c2ccc(OCC)cc2)C1=O (centres undefined)	0	86*	16	-7	3	28*	51*	11	11
O=c1c2ccc([N+](=O)[O-])cc2ncn1CCOc1cccc(Br)c1	-1	71*	13	-2	0	30*	56*	9	6
Cc1ccccc1C(C(=O)NCc1ccccc1)N(Cc1ccco1)C(=O)c1ccccn1 (centres undefined)	-1	50*	21	-17	2	27*	46	8	12
Cc1c(NC(=O)c2cc(-c3ccccc3)nc3ccccc23)c(=O)n(-c2ccccc2)n1C	-1	59*	14	-10	-1	28*	50*	10	10
CCC(C)Sc1cccc(-c2nc3ccccn3c2NCc2ccccc2)c1 (centres undefined)	-1	84*	13	-8	-1	42*	70*	11	14
O=c1cc2c(nn1Cc1ccccc1Cl)-c1ccccc1CC2	-2	0	2	-4	-1	.	.	.	.
O=C(/C=C/c1ccco1)N1CCN(C/C=C/c2ccccc2)CC1	-1	-13	0	-3	0	.	.	.	.
CCCOc1ccc(Cl)cc1/C=C1/C(=O)ON=C1C	2	-18	1	-11	1	.	.	.	.
Cc1cccc(N2CCN(C(=O)CCn3c(=O)[nH]c4ccsc4c3=O)CC2C)c1 (centres undefined)	4	60*	12	-14	4	23*	45	8	8
N#Cc1nc(Nc2cccc(Cl)c2)c2ncn(C3CCCC3)c2n1	2	75*	19	-1	1	22*	32	2	2
